Laboratory results taken from ChEMBL document CHEMBL3877264, “Quinolidene-rhodanine conjugates: Facile synthesis and biological evaluation” (Eur J Med Chem, 2017).
In brackets after ≈: the same amount, converted by molar mass.

How the values were obtained:
[1] = Selectivity index, ratio of GI50 for human PANC1 cells to MIC for Mycobacterium tuberculosis H37Ra ATCC 25177 at dormant stage; assay type: toxicity, cell-based, PANC-1; conditions: read-out: Selectivity Index
Method in brief: (§1)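 SI is the cell-line GI50 divided by the dormant-stage mycobacterial MIC. […] THP-1 macrophages were PMA-differentiated for 24 h.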

[2] = Selectivity index, ratio of GI50 for HUVEC to MIC for Mycobacterium tuberculosis H37Ra ATCC 25177 at dormant stage
[3] = tested on: Mycobacterium tuberculosis; test: Growth inhibition of Mycobacterium tuberculosis H37Ra ATCC 25177 at dormant stage measured after 12 days by XTT dye based two fold dilution method; assay type: functional; conditions: H37Ra ATCC 25177, 288 h
Method in brief: (§2)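 MTB H37Ra was grown in Dubos medium, then exposed in Mycobacterium pheli minimal medium (pH 6.6) to compounds dissolved in DMSO. The assay ended on day 8 (active) or day 12 (dormant). Viable cells were measured by XTT reduction menadione assay at 470 nm, blank-corrected, relative to vehicle control. Triplicates were expressed as mean ± SD. MIC came from dose-response curves.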

[4] = tested on: Mycobacterium tuberculosis; test: Growth inhibition of Mycobacterium bovis BCG ATCC 35743 at dormant stage at 3 ug/ml measured after 12 days by nitrate reductase dye based two fold dilution method relative to control; assay type: functional; conditions: BCG str. ATCC 35743, 288 h, read-out: GI
Method in brief: (§3)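 M. bovis BCG was grown in Dubos medium and assayed in Mycobacterium pheli minimal medium (pH 6.6), with compounds from DMSO stocks. Incubation lasted 8 days for active and 12 days for dormant cultures. Viability was read by nitrate reductase at 540 nm against cell-free blanks, with vehicle set as 100% growth. Primary screen was at 30, 10 and 3 µg/ml, in triplicate, mean ± SD. MIC was taken from dose-response curves.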

[5] = tested on: Mycobacterium tuberculosis; test: Growth inhibition of Mycobacterium tuberculosis H37Ra ATCC 25177 at dormant stage at 3.13 ug/ml measured after 12 days by XTT dye based two fold dilution method relative to control; assay type: functional; conditions: H37Ra ATCC 25177, 288 h, read-out: GI; method in brief: as §2
[6] = tested on: Bacillus subtilis; test: Growth inhibition of Bacillus subtilis NCIM 2079 at 30 ug/ml measured after 12 hrs relative to control; assay type: functional; conditions: NCIM 2079, 12 h, read-out: GI
Method in brief: (§4)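 Bacteria grown in LB at 37 °C and 180 rpm to OD 1. Compounds added to wells, then 0.1% inoculum of 1 OD culture (620 nm). Growth read as OD at 620 nm after 8 h for gram-negative and after 12 h for gram-positive strains.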

[7] = Cytotoxicity against primary HUVEC measured after 48 hrs by MTT assay; assay type: toxicity, cell-based; conditions: human
[8] = tested on: Mycobacterium tuberculosis; test: Growth inhibition of Mycobacterium bovis BCG ATCC 35743 at active stage at 0.78 ug/ml measured after 8 days by nitrate reductase dye based two fold dilution method relative to control; assay type: functional; conditions: BCG str. ATCC 35743, 192 h, read-out: GI; method in brief: as §3
[9] = Selectivity index, ratio of GI50 for human A549 cells to MIC for Mycobacterium tuberculosis H37Ra ATCC 25177 at dormant stage; assay type: toxicity, cell-based; conditions: read-out: Selectivity Index; method in brief: as §1
[10] = tested on: Candida albicans; test: Antifungal activity against Candida albicans NCIM 3471 by standard agar method; assay type: functional
Method in brief: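 MICs determined by standard agar method; DMSO as solvent control.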

[11] = tested on: Mycobacterium tuberculosis; test: Growth inhibition of Mycobacterium tuberculosis H37Ra ATCC 25177 at active stage at 25 ug/ml measured after 8 days by XTT dye based two fold dilution method relative to control; assay type: functional; conditions: H37Ra ATCC 25177, 192 h, read-out: GI; method in brief: as §2
[12] = Cytotoxicity against human THP1 cells measured after 48 hrs by MTT assay; assay type: toxicity, cell-based, THP-1
Method in brief: (§5)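 MTT assay with 48 h compound exposure. THP-1 macrophages made by 24 h PMA treatment. Each concentration tested in triplicate in one experiment. % cytotoxicity = (control−test)/(control−blank)×100, with control = cells + DMSO and blank = medium without cells. IC50 from % survival versus concentration plots.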

[13] = tested on: Mycobacterium tuberculosis; test: Growth inhibition of Mycobacterium tuberculosis H37Ra ATCC 25177 at active stage at 50 ug/ml measured after 8 days by XTT dye based two fold dilution method relative to control; assay type: functional; conditions: H37Ra ATCC 25177, 192 h, read-out: GI; method in brief: as §2
[14] = tested on: Mycobacterium tuberculosis; test: Growth inhibition of Mycobacterium tuberculosis H37Ra ATCC 25177 at active stage at 100 ug/ml measured after 8 days by XTT dye based two fold dilution method relative to control; assay type: functional; conditions: H37Ra ATCC 25177, 192 h, read-out: GI; method in brief: as §2
[15] = Cytotoxicity against human HeLa cells at 100 ug/ml assessed as growth inhibition measured after 48 hrs by MTT assay relative to control; assay type: toxicity, cell-based; conditions: read-out: GI
[16] = tested on: Escherichia coli; test: Growth inhibition of Escherichia coli NCIM 2688 at 3 ug/ml measured after 8 hrs relative to control; assay type: functional; conditions: NCIM 2688, 8 h, read-out: GI; method in brief: as §4
[17] = tested on: Mycobacterium tuberculosis; test: Growth inhibition of Mycobacterium tuberculosis H37Ra ATCC 25177 at dormant stage at 50 ug/ml measured after 12 days by XTT dye based two fold dilution method relative to control; assay type: functional; conditions: H37Ra ATCC 25177, 288 h, read-out: GI; method in brief: as §2
[18] = tested on: Mycobacterium tuberculosis; test: Growth inhibition of Mycobacterium bovis BCG ATCC 35743 at dormant stage at 100 ug/ml measured after 12 days by nitrate reductase dye based two fold dilution method relative to control; assay type: functional; conditions: BCG str. ATCC 35743, 288 h, read-out: GI; method in brief: as §3
[19] = tested on: Mycobacterium tuberculosis; test: Growth inhibition of Mycobacterium bovis BCG ATCC 35743 at dormant stage measured after 12 days by nitrate reductase dye based two fold dilution method; assay type: functional; conditions: BCG str. ATCC 35743, 288 h; method in brief: as §3
[20] = tested on: Mycobacterium tuberculosis; test: Growth inhibition of Mycobacterium bovis BCG ATCC 35743 at dormant stage at 1.56 ug/ml measured after 12 days by nitrate reductase dye based two fold dilution method relative to control; assay type: functional; conditions: BCG str. ATCC 35743, 288 h, read-out: GI; method in brief: as §3
[21] = tested on: Mycobacterium tuberculosis; test: Growth inhibition of Mycobacterium bovis BCG ATCC 35743 at active stage at 1.56 ug/ml measured after 8 days by nitrate reductase dye based two fold dilution method relative to control; assay type: functional; conditions: BCG str. ATCC 35743, 192 h, read-out: GI; method in brief: as §3
[22] = tested on: Mycobacterium tuberculosis; test: Growth inhibition of Mycobacterium bovis BCG ATCC 35743 at active stage at 25 ug/ml measured after 8 days by nitrate reductase dye based two fold dilution method relative to control; assay type: functional; conditions: BCG str. ATCC 35743, 192 h, read-out: GI; method in brief: as §3
[23] = tested on: Staphylococcus aureus; test: Growth inhibition of Staphylococcus aureus NCIM 2010 at 30 ug/ml measured after 12 hrs relative to control; assay type: functional; conditions: NCIM 2010, 12 h, read-out: GI; method in brief: as §4
[24] = Cytotoxicity against […]-differentiated human THP1 cells measured after 48 hrs by MTT assay; assay type: toxicity, cell-based, THP-1; method in brief: as §5
[25] = tested on: Escherichia coli; test: Growth inhibition of Escherichia coli NCIM 2688 at 10 ug/ml measured after 8 hrs relative to control; assay type: functional; conditions: NCIM 2688, 8 h, read-out: GI; method in brief: as §4
[26] = tested on: Mycobacterium tuberculosis; test: Growth inhibition of Mycobacterium tuberculosis H37Ra ATCC 25177 at active stage at 0.78 ug/ml measured after 8 days by XTT dye based two fold dilution method relative to control; assay type: functional; conditions: H37Ra ATCC 25177, 192 h, read-out: GI; method in brief: as §2
[27] = tested on: Mycobacterium tuberculosis; test: Growth inhibition of Mycobacterium bovis BCG ATCC 35743 at active stage measured after 8 days by nitrate reductase dye based two fold dilution method; assay type: functional; conditions: BCG str. ATCC 35743, 192 h; method in brief: as §3
[28] = Selectivity index, ratio of GI50 for […]-differentiated human THP1 cells to MIC for Mycobacterium tuberculosis H37Ra ATCC 25177 at dormant stage; assay type: toxicity, cell-based, THP-1; conditions: read-out: Selectivity Index; method in brief: as §1

Structure (SMILES)	selectivity ratio [1]	Selectivity Index [2]	IC50 [3] [µg/mL]	IC90 [3] [µg/mL]	inhibition of growth at 3 µg/mL [4] [%]	inhibition of growth at 3.13 µg/mL [5] [%]	inhibition of growth at 30 µg/mL [6] [%]	GI50 at 48 h [7] [µg/mL]	selectivity ratio [9]	inhibition of growth at 25 µg/mL [11] [%]	GI50 at 48 h [12] [µg/mL]	inhibition of growth at 50 µg/mL [13] [%]	inhibition of growth at 100 µg/mL [14] [%]	inhibition at 48 h, 100 ug/ml [15] [%]	inhibition of growth at 3 µg/mL [16] [%]	inhibition of growth at 50 µg/mL [17] [%]	IC50 [19] [µg/mL]	IC90 [19] [µg/mL]	inhibition of growth at 30 µg/mL [23] [%]	GI50 at 48 h [24] [µg/mL]	also measured
O=C1NC(=S)S/C1=C\c1cc2cc(F)ccc2nc1Cl	5.6	5.6	5.1 (≈ 15.7 µM)	18 (≈ 55.4 µM)	0.38	28.4	-3.29	> 100	5.6	101	> 100	119	101	20	18.9	110	3.9 (≈ 12 µM)	5.2 (≈ 16 µM)	101	> 100	inhibition of growth at 0.78 µg/mL [8]: -54.6%; MIC [10]: 50 µg/mL (≈ 154 µM); inhibition of growth at 100 µg/mL [18]: 98.5%; inhibition of growth at 1.56 µg/mL [20]: -2.98%; inhibition of growth at 1.56 µg/mL [21]: -13.2%; inhibition of growth at 25 µg/mL [22]: 99%; inhibition of growth at 10 µg/mL [25]: 27.5%; inhibition of growth at 0.78 µg/mL [26]: 9.07%; IC50 [27]: 2.4 µg/mL (≈ 7.39 µM); IC90 [27]: 4.2 µg/mL (≈ 12.9 µM); selectivity ratio [28]: 5.6
CCOc1ccc2nc(Cl)c(/C=C3\SC(=S)NC3=O)cc2c1	28.6	28.6	2.3 (≈ 6.56 µM)	3.5 (≈ 9.98 µM)	91	71.7	98.5	> 100	28.6	106	> 100	100	111	30.2	64.7	93	1.1 (≈ 3.14 µM)	1.9 (≈ 5.42 µM)	-29.8	> 100	inhibition of growth at 0.78 µg/mL [8]: -51.8%; MIC [10]: 125 µg/mL (≈ 356 µM); inhibition of growth at 100 µg/mL [18]: 99.5%; inhibition of growth at 1.56 µg/mL [20]: 75.5%; inhibition of growth at 1.56 µg/mL [21]: 93.4%; inhibition of growth at 25 µg/mL [22]: 98.6%; inhibition of growth at 10 µg/mL [25]: 77.2%; inhibition of growth at 0.78 µg/mL [26]: -4.44%; selectivity ratio [28]: 28.6
Cc1cccc2cc(/C=C3\SC(=S)N(CC(=O)O)C3=O)c(Cl)nc12	5	5	10.3 (≈ 27.2 µM)	19.9 (≈ 52.5 µM)	22.7	11.5	-24.5	> 100	5	93.4	> 100	107	98.5	3.1	8.28	102	> 30	> 30	15.5	> 100	inhibition of growth at 10 µg/mL [25]: 3.38%; inhibition of growth at 0.78 µg/mL [26]: -16%; IC50 [27]: > 30 µg/mL; IC90 [27]: > 30 µg/mL; selectivity ratio [28]: 5
